# pIC50: −log10 of the molar value.
# How the values were obtained:
# [1] = system: AGS; test: Induction of apoptosis in human AGS cells assessed as necrotic cells at 1 uM measured after 48 hrs FITC-A/PE-A staining based flow cytometry (reference value: 1.35 to 2.69%); type: functional
# [2] = system: AGS; test: Induction of apoptosis in human AGS cells assessed as viable cells at 0.2 uM measured after 48 hrs FITC-A/PE-A staining based flow cytometry (reference value: 92.05 to 93.85%); type: functional; details: read-out: Activity
# [3] = system: AGS; test: Induction of apoptosis in human AGS cells assessed as necrotic cells at 0.2 uM measured after 48 hrs FITC-A/PE-A staining based flow cytometry (reference value: 1.35 to 2.69%); type: functional
# [4] = system: AGS; test: Induction of apoptosis in human AGS cells assessed as late apoptotic cells at 0.2 uM measured after 48 hrs FITC-A/PE-A staining based flow cytometry (reference value: 1.89 to 3.49%); type: functional
# [5] = system: AGS; test: Induction of apoptosis in human AGS cells assessed as early apoptotic cells at 1 uM measured after 48 hrs FITC-A/PE-A staining based flow cytometry (reference value: 1.77 to 2.91%); type: functional
# [6] = system: AGS; test: Induction of apoptosis in human AGS cells assessed as viable cells at 5 uM measured after 48 hrs FITC-A/PE-A staining based flow cytometry (reference value: 92.05 to 93.85%); type: functional; details: read-out: Activity
# [7] = system: AGS; test: Induction of apoptosis in human AGS cells measured after 48 hrs FITC-A/PE-A staining based flow cytometry; type: functional, cell-based
# [8] = system: MGC-803; test: Induction of apoptosis in human MGC803 cells assessed as necrotic cells at 5 uM measured after 48 hrs FITC-A/PE-A staining based flow cytometry (reference value: 0.9 to 2.18%); type: functional
# [9] = system: MGC-803; test: Induction of apoptosis in human MGC803 cells assessed as viable cells at 0.2 uM measured after 48 hrs FITC-A/PE-A staining based flow cytometry (reference value: 94.89 to 96.41%); type: functional; details: MGC-803, 48 h, read-out: Activity
# [10] = system: MGC-803; test: Induction of apoptosis in human MGC803 cells assessed as viable cells at 1 uM measured after 48 hrs FITC-A/PE-A staining based flow cytometry (reference value: 94.89 to 96.41%); type: functional; details: MGC-803, 48 h, read-out: Activity
# [11] = system: MGC-803; test: Induction of apoptosis in human MGC803 cells assessed as late apoptotic cells at 0.5 uM measured after 48 hrs FITC-A/PE-A staining based flow cytometry (reference value: 0.9 to 2.18%); type: functional
# [12] = system: MGC-803; test: Cell cycle arrest in human MGC803 cells assessed as accumulation at S-phase at 0.5 uM measured after 24 hrs by propidium iodide staining based flow cytometry (reference value: 33%); type: functional
# [13] = system: MGC-803; test: Induction of apoptosis in human MGC803 cells assessed as necrotic cells at 1 uM measured after 48 hrs FITC-A/PE-A staining based flow cytometry (reference value: 0.9 to 2.18%); type: functional
# [14] = system: MGC-803; test: Induction of apoptosis in human MGC803 cells assessed as early apoptotic cells at 0.2 uM measured after 48 hrs FITC-A/PE-A staining based flow cytometry (reference value: 0.59 to 3.54%); type: functional
# [15] = system: AGS; test: Induction of apoptosis in human AGS cells assessed as early apoptotic cells at 0.2 uM measured after 48 hrs FITC-A/PE-A staining based flow cytometry (reference value: 1.77 to 2.91%); type: functional
# [16] = system: MGC-803; test: Induction of apoptosis in human MGC803 cells assessed as viable cells at 5 uM measured after 48 hrs FITC-A/PE-A staining based flow cytometry (reference value: 94.89 to 96.41%); type: functional; details: MGC-803, 48 h, read-out: Activity
# [17] = system: AGS; test: Induction of apoptosis in human AGS cells assessed as necrotic cells at 0.5 uM measured after 48 hrs FITC-A/PE-A staining based flow cytometry (reference value: 1.35 to 2.69%); type: functional
# [18] = system: MGC-803; test: Cell cycle arrest in human MGC803 cells assessed as increase in accumulation at G1-phase measured after 24 hrs by propidium iodide staining based flow cytometry; type: functional
# [19] = system: AGS; test: Induction of apoptosis in human AGS cells assessed as late apoptotic cells at 1 uM measured after 48 hrs FITC-A/PE-A staining based flow cytometry (reference value: 1.89 to 3.49%); type: functional
# [20] = system: MGC-803; test: Cell cycle arrest in human MGC803 cells assessed as accumulation at G2/M-phase at 1 uM measured after 24 hrs by propidium iodide staining based flow cytometry (reference value: 22%); type: functional
# [21] = system: MGC-803; test: Cell cycle arrest in human MGC803 cells assessed as accumulation at S-phase at 1 uM measured after 24 hrs by propidium iodide staining based flow cytometry (reference value: 33%); type: functional
# [22] = system: AGS; test: Induction of apoptosis in human AGS cells assessed as early apoptotic cells at 5 uM measured after 48 hrs FITC-A/PE-A staining based flow cytometry (reference value: 1.77 to 2.91%); type: functional
# [23] = system: AGS; test: Induction of apoptosis in human AGS cells assessed as late apoptotic cells at 0.5 uM measured after 48 hrs FITC-A/PE-A staining based flow cytometry (reference value: 1.89 to 3.49%); type: functional
# [24] = system: MGC-803; test: Induction of apoptosis in human MGC803 cells assessed as necrotic cells at 0.2 uM measured after 48 hrs FITC-A/PE-A staining based flow cytometry (reference value: 0.9 to 2.18%); type: functional
# [25] = system: MGC-803; test: Induction of apoptosis in human MGC803 cells assessed as late apoptotic cells at 1 uM measured after 48 hrs FITC-A/PE-A staining based flow cytometry (reference value: 0.67 to 0.82%); type: functional
# [26] = system: MGC-803; test: Cell cycle arrest in human MGC803 cells assessed as accumulation at G2/M-phase at 0.2 uM measured after 24 hrs by propidium iodide staining based flow cytometry (reference value: 22%); type: functional
# [27] = system: MGC-803; test: Cell cycle arrest in human MGC803 cells assessed as accumulation at S-phase at 0.2 uM measured after 24 hrs by propidium iodide staining based flow cytometry (reference value: 33%); type: functional
# [28] = system: MGC-803; test: Cell cycle arrest in human MGC803 cells assessed as accumulation at G2/M-phase at 0.5 uM measured after 24 hrs by propidium iodide staining based flow cytometry (reference value: 22%); type: functional
# [29] = system: MGC-803; test: Induction of apoptosis in human MGC803 cells assessed as early apoptotic cells at 1 uM measured after 48 hrs FITC-A/PE-A staining based flow cytometry (reference value: 0.59 to 3.54%); type: functional
# [30] = system: MGC-803; test: Induction of apoptosis in human MGC803 cells assessed as viable cells at 0.5 uM measured after 48 hrs FITC-A/PE-A staining based flow cytometry (reference value: 94.89 to 96.41%); type: functional; details: MGC-803, 48 h, read-out: Activity
# [31] = system: MGC-803; test: Cell cycle arrest in human MGC803 cells assessed as accumulation at G1-phase at 0.2 uM measured after 24 hrs by propidium iodide staining based flow cytometry (reference value: 45%); type: functional
# [32] = system: AGS; test: Cytotoxicity against human AGS cells assessed as reduction in cell viability measured after 72 hrs by CCK8 assay; type: functional, cell-based
# Method in brief: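 MGC803 or AGS cells (RPMI 1640, 10% FBS, 5% CO₂, 37 °C) plated at 3 × 10³ per well overnight, then exposed to 0.1–10 μM for 72 h. Viability was read by CCK8 absorbance at 450 nm, and IC₅₀ was calculated from the concentration series.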
smiles,measurement,setting,value
CC[C@H](C)/C=C/C1=CC2=C(Cl)C(=O)[C@@]3(C)OC(=O)C(C(=O)[C@@H](C)[C@@H](C)O)=C3C2=CN1C/C=C(\C)CCC=C(C)C,Activity,[1],3.36%
same,viability at 0.2 µM,[2],93.2%
same,Activity,[3],1.37%
same,Activity,[4],2.69%
same,Activity,[5],16.5%
same,viability at 5 µM,[6],8.93%
same,Activity,[7],Dose-dependent effect
same,Activity,[8],5.03%
same,viability at 0.2 µM,[9],90.7%
same,viability at 1 µM,[10],71.7%
same,Activity,[11],2.85%
same,Activity,[12],28%
same,Activity,[13],6.01%
same,Activity,[14],2.96%
same,Activity,[15],2.78%
same,viability at 5 µM,[16],20.1%
same,Activity,[17],2.85%
same,Activity,[18],Dose-dependent effect
same,Activity,[19],35.16%
same,Activity,[20],9.4%
same,Activity,[21],32%
same,Activity,[22],1.86%
same,Activity,[23],3.01%
same,Activity,[24],4.06%
same,Activity,[25],18.17%
same,Activity,[26],23%
same,Activity,[27],30%
same,Activity,[28],24%
same,Activity,[29],4.16%
same,viability at 0.5 µM,[30],91.3%
same,Activity,[31],48%
same,pIC50,[32],6.21

# — ChEMBL document CHEMBL4610092, “Cytotoxic Nitrogenated Azaphilones from the Deep-Sea-Derived Fungus Chaetomium globosum MP4-S01-7” (J Nat Prod, 2020)
